ChEMBL document CHEMBL1806366, “Synthesis and structure-activity relationship of new 1,5-dialkyl-1,5-benzodiazepines as cholecystokinin-2 receptor antagonists” (Bioorg Med Chem, 2011)
≈ marks a conversion by molar mass, not a printed value. Calls of active or inactive are those of the source. The calls are words filed in the database; no cut-off is given here.

Legend:
Mus musculus [1] = experiment: Anxiolytic activity in po dosed mouse assessed as duration of action of the compound measured after 60 mins post dose by black/white box test; type: functional
How it was run: (§1)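 Mice dosed orally 60 min before testing, then placed in the centre of the illuminated white compartment of a two-part black/white box. Time spent exploring the white and black sides recorded; longer time in the white side read as anxiolytic effect. Model used for both potency and duration of action.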

[2] = Selectivity ratio of pKi for guinea pig brain CCK2 receptor to pKi for rat pancreas CCK1
How it was run: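 Radioligand displacement binding to guinea pig brain membranes (CCK2, incubated at 25 °C) and rat pancreas membranes (CCK1, incubated at 37 °C) with 0.2 nM [³H]-CCK8s. Non-specific binding was defined with L-365,260 (CCK2) or L-364,718 (CCK1). Bound ligand was separated by GF/C filtration and counted by liquid scintillation. Ki values were derived for each subtype, with KD and Bmax taken from separate saturation isotherms.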

[3] = biological target: T1, Cholecystokinin receptor type A (Rattus norvegicus, UniProt P30551); experiment: Displacement of [3H]CCK8 from rat pancreas CCK1 receptor at by liquid scintillation counting
T1 sequence (P30551 whole entry): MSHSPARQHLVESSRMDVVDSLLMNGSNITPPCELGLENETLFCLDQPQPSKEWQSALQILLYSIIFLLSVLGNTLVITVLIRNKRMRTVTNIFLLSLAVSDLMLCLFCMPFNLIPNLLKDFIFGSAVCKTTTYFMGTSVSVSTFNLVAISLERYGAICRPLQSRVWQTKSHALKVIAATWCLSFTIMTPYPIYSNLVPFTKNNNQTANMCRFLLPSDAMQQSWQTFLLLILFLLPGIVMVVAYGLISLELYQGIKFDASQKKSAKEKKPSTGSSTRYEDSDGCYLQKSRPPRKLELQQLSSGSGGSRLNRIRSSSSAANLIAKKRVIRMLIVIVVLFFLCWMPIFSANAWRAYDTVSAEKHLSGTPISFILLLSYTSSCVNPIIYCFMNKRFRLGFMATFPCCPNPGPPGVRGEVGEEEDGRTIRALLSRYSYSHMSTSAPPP
How it was run: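 Rat pancreas membranes incubated at 37 °C with [³H]-CCK8s at 0.2 nM; nonspecific binding defined with L-364,718. Bound and free ligand separated by filtration over GF/C filters, then counted by liquid scintillation. Ki calculated using Bmax and KD from separate saturation binding isotherms.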

Mus musculus [4] = experiment: Anxiolytic activity in po dosed mouse measured after 60 mins post dose by black/white box test; type: functional; how it was run: as §1
[5] = (§2) Volume of distribution in rat administered as methocel suspension; type: ADME, organism-based; settings: in vivo
[6] = Clearance in rat administered as methocel suspension; type: ADME, organism-based; settings: in vivo
[7] = Half life in dog administered as methocel suspension; type: ADME, organism-based, Canis lupus familiaris; settings: in vivo
[8] = Clearance in dog administered as methocel suspension; type: ADME, organism-based, Canis lupus familiaris; settings: in vivo
[9] = Displacement of [3H]CCK8 from guinea pig brain CCK2 receptor by liquid scintillation counting; set-up: species or system Cavia porcellus
How it was run: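 Guinea pig brain membranes incubated at 25 °C with [³H]-CCK8s at 0.2 nM; nonspecific binding defined with L-365,260. Bound and free ligand separated by filtration over GF/C filters, then counted by liquid scintillation. Ki calculated using Bmax and KD from separate saturation binding isotherms.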

[10] = Solubility of the compound at pH 2.4; type: physicochemical; settings: buffer
[11] = (§3) Oral bioavailability in rat administered as methocel suspension; type: ADME, organism-based; settings: in vivo
[12] = Oral bioavailability in dog administered as methocel suspension; type: ADME, organism-based, Canis lupus familiaris; settings: in vivo
[13] = Half life in rat administered as methocel suspension; type: ADME, organism-based; settings: in vivo
[14] = Volume of distribution in dog administered as methocel suspension; type: ADME, organism-based, Canis lupus familiaris; settings: in vivo
Mus musculus [15] = experiment: Anxiolytic activity in mouse up to 300 ug/kg, po measured after 60 mins post dose by black/white box test; type: functional, organism-based; how it was run: as §1
Rattus norvegicus [16] = experiment: as §2; type: ADME, organism-based; settings: in vivo
Rattus norvegicus [17] = experiment: as §3; type: ADME, organism-based; settings: in vivo
[18] = Mus musculus, po, 1 h, read-out: ED50

Row | Ki selectivity ratio (CCK1 Ki / CCK2 Ki) [2] | Ki [3] | Vd [5] | clearance [6] | half-life [7] | clearance [8] | pKi [9] | solubility ([10]; read-out: solubility) | bioavailability [11] | bioavailability [12] | half-life [13] | Vd [14] | solubility [10] | Vd (Rattus norvegicus [16]) | F (Rattus norvegicus [17]) | Structure (SMILES) | Time (Mus musculus [1]) | ED50 (Mus musculus [4]; [18]) | Activity (Mus musculus [15]) | ED50 (Mus musculus [4])
1 | 234 | 676 nM | 1.1 L/kg | 34 mL/min | 0.9 h | 14 mL/min | 8.54 | 450 µg/mL (≈ 912 µM) | 18% | 36% | 0.38 h | 1 L/kg | – | – | – | CC(C)CCN1C(=O)C(NC(=O)Nc2ccccc2)C(=O)N(CCN2CCOCC2)c2ccccc21 (racemic) | 2 h | 0.011 µg/kg | – | –
2 | 1120 | 8320 nM | – | – | – | – | 8.13 | 450 µg/mL (≈ 883 µM) | – | – | – | – | – | – | – | CC(C)CCN1C(=O)C(NC(=O)Nc2ccc(O)cc2)C(=O)N(CCN2CCOCC2)c2ccccc21 (racemic) | – | – | inactive | –
3 | 759 | 3310 nM | 3.1 L/kg | 37 mL/min | 1.3 h | 23 mL/min | 8.36 | 850 µg/mL (≈ 1880 µM) | 20% | 40% | 1 h | 2.5 L/kg | – | – | – | CC(C)CCN1C(=O)C(NC(=O)Nc2ccccc2)C(=O)N(CCN(C)C)c2ccccc21 (racemic) | 2 h | 0.041 µg/kg | – | –
4 | – | 2040 nM | 1 L/kg | 12 mL/min | 1.6 h | 34 mL/min | 9.24 | – | 13% | 9% | 1.1 h | 4.8 L/kg | 230 µg/mL (≈ 402 µM) | – | – | O=C(Nc1ccccc1)NC1C(=O)N(CCN2CCOCC2)c2ccccc2N(CC23CC4CC(CC(C4)C2)C3)C1=O (racemic) | – | – | – | 0.001 µg/kg
5 | 3240 | 3240 nM | 2.7 L/kg | 28 mL/min | – | – | 9 | 850 µg/mL (≈ 1600 µM) | 5% | – | 1.1 h | – | – | – | – | CN(C)CCN1C(=O)C(NC(=O)Nc2ccccc2)C(=O)N(CC23CC4CC(CC(C4)C2)C3)c2ccccc21 (racemic) | 4 h | 0.004 µg/kg | – | –
6 | – | 2040 nM | – | – | – | – | 9.64 | 230 µg/mL (≈ 402 µM) | – | – | – | – | – | 1.1 L/kg | 10% | O=C(Nc1ccccc1)NC1C(=O)N(CCN2CCOCC2)c2ccccc2N(CC23CC4CC(CC(C4)C2)C3)C1=O (single isomer, unassigned; (-)) | 4 h | 0.002 µg/kg | – | –
